These results are taken from ChEMBL document CHEMBL1828630, “Design, synthesis and vasorelaxant evaluation of novel coumarin-pyrimidine hybrids” (Bioorg Med Chem, 2011).

pIC50: −log10 of the molar value.

In the first assay the test system is Aorta. Kind of assay: Vasorelaxant activity in Wistar rat thoracic aortic ring assessed as inhibition of norepinephrine hydrochloride-induced contraction treated after noradrenaline challenge. It is filed as functional, tissue-based.
Details: not given; call rule not given here
In a few lines:
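Aortic ring preparations held under resting tension below 2 g and allowed to stabilise for 2 h. Contraction to norepinephrine hydrochloride (10^-6 M) was recorded before and after exposure to increasing concentrations of test compound. Tension was measured isometrically. Compounds were taken from 0.01 M DMSO stocks, and DMSO-alone controls were run at matching concentrations. Activity was reported as IC50.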
As to `Cc1cc(-c2ccccc2)nc(Nc2ccc3oc(=O)ccc3c2)n1`, the IC50 result is listed as “Not Active”.

With `COc1ccc2ccc(=O)oc2c1C(=O)/C=C/c1ccc(C)cc1`, the IC50 result was “Not Active”.

Consider `COc1ccc2ccc(=O)oc2c1-c1cc(-c2ccc([N+](=O)[O-])cc2)nc(N)n1`, for which the IC50 result is listed as “Not Active”.

Staying with this assay, now noted: Rattus norvegicus, Wistar, Aorta; read-out: IC50.
By pIC50 is commonly meant −log10 of the IC50, conventionally taken in molar units. On to `COc1ccc2ccc(=O)oc2c1C(C)=O`, for which the pIC50 was 3.32.

For `CCN(CC)c1ccc(-c2nc(Nc3ccc4oc(=O)ccc4c3)[nH]c(=O)c2C#N)cc1`, the pIC50 is 3.38.

As to `Nc1ccc2oc(=O)ccc2c1`, the pIC50 is 3.27.

Turning to `N=C(N)Nc1ccc2oc(=O)ccc2c1`, the pIC50 was 3.38.

`Cc1cc(=O)[nH]c(Nc2ccc3oc(=O)ccc3c2)n1`: the negative logarithm of the IC50 (pIC50) is 3.15.

`Cc1cc(Cl)nc(Nc2ccc3oc(=O)ccc3c2)n1`: the pIC50 was 3.33.

Consider `CCN(CC)c1cc(C)nc(Nc2ccc3oc(=O)ccc3c2)n1`, for which the pIC50 was 3.31.

Turning to `Cc1cc(C)nc(Nc2ccc3oc(=O)ccc3c2)n1`, the pIC50 was 3.39.

`O=c1cc(O)nc(Nc2ccc3oc(=O)ccc3c2)[nH]1`: the pIC50 is 3.09.

Take `O=c1ccc2cc(Nc3nc(Cl)cc(Cl)n3)ccc2o1`: the pIC50 is 3.34.

Consider `Cc1nc(Nc2ccc3oc(=O)ccc3c2)nc(Cl)c1CCCl`, for which the negative-log IC50 (pIC50) is 3.15.

Regarding `N#Cc1c(N)nc(Nc2ccc3oc(=O)ccc3c2)nc1-c1ccccc1`, the pIC50 is 3.23.

Consider `N/C(=N/O)c1c(N)nc(Nc2ccc3oc(=O)ccc3c2)nc1-c1ccccc1`, for which the pIC50 was 3.33.

`N#Cc1c(-c2ccccc2)nc(Nc2ccc3oc(=O)ccc3c2)[nH]c1=O`: the pIC50 was 3.26.

With `N/C(=N/O)c1c(-c2ccccc2)nc(Nc2ccc3oc(=O)ccc3c2)[nH]c1=O`, the pIC50 was 3.33.

Consider `COc1ccc2ccc(=O)oc2c1C(=O)/C=C/c1ccc(C)o1`, for which the pIC50 was 3.25.

In the case of `COc1ccc2ccc(=O)oc2c1C(=O)/C=C/c1cccs1`, the pIC50 is 3.43.

`COc1ccc2ccc(=O)oc2c1C(=O)/C=C/c1ccccc1`: the pIC50 was 3.28.

With `COc1ccc2ccc(=O)oc2c1C(=O)/C=C/c1ccc(C(F)(F)F)cc1`, the pIC50 is 3.43.

In the case of `COc1ccc2ccc(=O)oc2c1C(=O)/C=C/c1ccc(SC)cc1`, the pIC50 is 3.15.

Regarding `COc1ccc2ccc(=O)oc2c1C(=O)/C=C/c1ccc([N+](=O)[O-])cc1`, the pIC50 is 3.15.

For `COc1ccc2ccc(=O)oc2c1-c1cc(-c2ccc(C)o2)nc(N)n1`, the pIC50 is 2.91.

For `COc1ccc2ccc(=O)oc2c1-c1cc(-c2cccs2)nc(N)n1`, the negative-log IC50 (pIC50) is 3.19.

Consider `COc1ccc2ccc(=O)oc2c1-c1cc(-c2ccccc2)nc(N)n1`, for which the pIC50 was 3.10.

For `COc1ccc2ccc(=O)oc2c1-c1cc(-c2ccc(C)cc2)nc(N)n1`, the pIC50 was 3.03.

With `COc1ccc2ccc(=O)oc2c1-c1cc(-c2ccc(C(F)(F)F)cc2)nc(N)n1`, the pIC50 was 2.97.

As for `COc1ccc2ccc(=O)oc2c1-c1cc(-c2ccc(SC)cc2)nc(N)n1`, the pIC50 is 2.94.

As for `COc1cc2nc(N3CCN(C(=O)c4ccco4)CC3)nc(N)c2cc1OC` [PRAZOSIN], the negative logarithm of the IC50 (pIC50) was 3.31.

Staying with this assay, now noted: Rattus norvegicus, Wistar, Aorta; read-out: pIC50 (converted).
For `COc1ccc2ccc(=O)oc2c1-c1cc(-c2ccccc2)nc(N)n1`, the IC50 was 1250 µM.

For `COc1ccc2ccc(=O)oc2c1-c1cc(-c2ccc(C)cc2)nc(N)n1`, the IC50 is 1070 µM.

For the compound `COc1ccc2ccc(=O)oc2c1-c1cc(-c2ccc(SC)cc2)nc(N)n1`, the IC50 was 876 µM.
